# Source: PubChem BioAssay (several laboratories)
# CYP2C19 inh = human CYP2C19 inhibition. P33261. CYP2C19 Supersomes, luciferin-H EGE luminescence, 30 min. inhibition, % at 5 µM. 96,000 tested, 21% active. AID 778;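 active = CYP2C19 inhibition above a set limit at 5 µM in the primary screen, cut at about 50% in these data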
# CYP2C9 inh = blocks human cytochrome P450 2C9; inhibition, % at 5 µM; CYP2C9 Supersomes, luciferin-H conversion, luminescence; 96,000 tested, 20% active; AID 777; P11712;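 active = blocking of liver enzyme CYP2C9 beyond about 50% at 5 µM, limit read from the data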
# Target sequence (P11712 whole entry, looked up): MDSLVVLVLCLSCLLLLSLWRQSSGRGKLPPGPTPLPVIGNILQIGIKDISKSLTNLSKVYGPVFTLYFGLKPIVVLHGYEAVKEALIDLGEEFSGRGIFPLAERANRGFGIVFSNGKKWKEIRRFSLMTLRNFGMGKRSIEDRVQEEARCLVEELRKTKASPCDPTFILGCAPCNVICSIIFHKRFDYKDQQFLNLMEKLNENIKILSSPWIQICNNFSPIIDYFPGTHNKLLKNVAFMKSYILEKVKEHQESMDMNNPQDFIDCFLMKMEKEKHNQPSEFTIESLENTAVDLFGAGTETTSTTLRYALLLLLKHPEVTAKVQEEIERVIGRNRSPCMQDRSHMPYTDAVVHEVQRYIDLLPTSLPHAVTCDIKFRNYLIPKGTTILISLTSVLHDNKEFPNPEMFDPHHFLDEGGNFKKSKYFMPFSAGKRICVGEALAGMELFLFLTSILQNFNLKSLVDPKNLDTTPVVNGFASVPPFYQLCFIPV
# Rev-RRE block = HIV Rev-RRE protein-RNA interaction inhibition; P05866; 97,000 tested, 0.79% active; inhibition, % at 8 µM; Rev peptide-RRE RNA binding, FRET;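 active = inhibition above the screen-wide mean plus 3 SD, cut at about 35% in these data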
# Target sequence (P05866 whole entry, looked up): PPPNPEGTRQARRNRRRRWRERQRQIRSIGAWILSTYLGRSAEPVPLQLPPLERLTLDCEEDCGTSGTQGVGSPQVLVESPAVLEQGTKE
#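 Probe or stimulus: fluorescein-Rev peptide as binding partner; assay system: Cy5-tagged RRE RNA duplex with fluorescein-tagged Rev peptide; timing: 5 min compound–RNA preincubation, then 15 min with peptide, 25 °C; medium: HEPES pH 7.5 buffer with KCl, MgCl2, NaCl and EDTA; signal: fluorescein-to-Cy5 FRET, 480 nm excitation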
# CYP2C9 act = increases human cytochrome P450 2C9 activity; P11712; recombinant CYP2C9, luciferin-H conversion, luminescence; stronger effect = higher value; factor 1 = untreated enzyme, 0 = blocked; activation factor at 5 µM; 96,000 tested, 1.4% active; AID 1024;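 active = activation factor of 2 or more for CYP2C9 at a 5 µM dose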
# CYP2C19 act = cytochrome P450 2C19 (human) activation | P33261 | activation factor at 5 µM | 96,000 tested, under 10 active | recombinant CYP2C19, luciferin-H EGE luminescence; stronger effect = higher value; 0 = fully inhibited enzyme, 1 = untreated enzyme;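 active = activation factor of at least 2 at 5 µM in the primary screen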
# Cav32 inh = human Cav3.2 channel inhibition, primary screen. 100,000 tested, 4% active. AID 449739. B-score at 10 µM. Cav3.2-expressing cells, Fluo-4 calcium fluorescence FDSS; stronger effect = lower value;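 active = single-dose well whose peak fluorescence ratio is a statistical outlier from its plate by either plate-standardised score or position-corrected B-score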
# Hits are given with their value; – = inactive; · = no result given. Shown are actives, neighbours in structure and some others; about 27% of the full set was active somewhere.
SMILES,CYP2C19 inh,CYP2C9 inh,Rev-RRE block,CYP2C9 act,CYP2C19 act,Cav32 inh
Cc1cc(C)c(C#N)c(N2CCOCC2)n1,·,·,–,·,·,–
CCCN1/C(=C2/SC(=S)N(CC)C2=O)C=Cc2ccccc21,–,–,–,–,–,–
CC(=O)N1c2ccccc2C(C)(C)C2CCC(C)CC21 (stereo unspecified),·,·,–,·,·,-4.6
CCOC(=O)Cc1csc(NC(=O)CSc2nnc(C(C)C)n2CC)n1,·,·,–,·,·,–
O=C1C2ON(c3ccccc3)C(c3ccncc3)C2C(=O)N1c1ccc(N2CCOCC2)cc1 (stereo unspecified),–,–,–,–,–,–
CCC(OC(=O)CC1Sc2ccccc2NC1=O)C(=O)NCC1CCCO1 (stereo unspecified),–,–,–,–,–,–
CSc1nnc(C)c(/C=C/Nc2ccc(Cl)cc2)n1,–,57.0,41.9,–,–,–
CC(C)CC(C(=O)N1CCc2ccccc2C1)N1C(=O)c2ccccc2C1=O (stereo unspecified),–,–,–,–,–,–
CCCOC(=O)CC1C(=O)NCCN1Cc1ccccc1C (stereo unspecified),·,·,–,·,·,–
Cc1ccc(S(=O)(=O)C2(C(=O)N3CCN(C4CCCCC4)CC3)CC2)cc1,·,·,–,·,·,-5.19
Cc1ccc(-c2nc3ccccc3o2)cc1NC(=O)Cc1cccs1,–,–,–,–,–,–
CCC(=O)Nc1cccc(C(=O)OCC(=O)c2ccccc2Cl)c1,–,–,–,3.4,–,–
O=C(CSc1nnc(-c2ccccc2)c(-c2ccccc2)n1)N1CCc2ccccc21,–,–,–,–,–,-4.5
Cc1ccc(C)c(N2CCN(C(=O)CN(C)S(=O)(=O)c3ccc4c(c3)CCC(=O)N4)CC2)c1,50.6,81.6,–,–,–,·
COc1ccc(Cn2c(CCC(=O)NCc3ccco3)nc3cccnc32)cc1,–,–,–,–,–,–
CC(=O)Nc1ccc(S(=O)(=O)NC2(C(F)(F)F)NC(=O)N(C3CCCCC3)C2=O)cc1 (stereo unspecified),–,–,–,–,–,–
CCOC(=O)c1ccc(NC(=O)COc2ccc(S(=O)(=O)NC(C)C)cc2)cc1,–,–,–,–,–,–
NC(=O)CC(NC(=O)Cc1ccc(Br)cc1)c1ccc(NCCc2ccccc2F)c([N+](=O)[O-])c1 (stereo unspecified),·,·,·,·,·,–
Cc1ccc(C(C)C)c(OCc2ccc(-c3nnco3)cc2)c1,86,–,–,–,–,–
CN(C)C=Nc1ncc2c([nH]c3ccccc32)c1C#N,63.1,–,–,–,–,–
Cn1c(SCCC(=O)O)nnc1-c1ccncc1,·,·,–,·,·,–
COC(=O)CCCC1=CC2=C(c3ccccc3)C(=O)C(C)(OC(=O)C3CCCC3)C(=O)C2=CN1Cc1ccc2c(c1)OCO2 (stereo unspecified),·,·,·,·,·,–
COc1ccc(NC(=O)CNS(=O)(=O)c2ccc3nc(C)sc3c2)c(OC)c1,–,51,–,–,–,–
CCCn1nnc(NC(=O)c2ccc(-c3cccc(Cl)c3)o2)n1,–,–,–,–,–,-5
NC(=O)C1(N2CCCCC2)CCN(S(=O)(=O)c2cc(Cl)ccc2Cl)CC1,90,–,–,2.7,–,–
SMILES,CYP2C19 inh,CYP2C9 inh,Rev-RRE block,CYP2C9 act,CYP2C19 act,Cav32 inh
COc1ccc2c(c1)c(=O)c(C(=O)c1ccccc1)cn2Cc1ccc(C)cc1,·,·,·,·,·,-5.5
CC1CN=C(N(C(=O)Nc2ccccc2)c2ccc(F)cc2)S1 (stereo unspecified),75.9,76.1,–,–,–,–
Cc1cc(Nc2ccc(C)c(C)c2)n2nc(C)nc2n1,–,52.0,·,–,–,–
O=C1/C(=C\c2cccs2)N=C(c2cccs2)N1Nc1ccccc1,–,58,–,–,–,–
O=C(NCCCN1CCOCC1)c1ccco1,–,–,–,–,–,–
Cc1noc(C)c1CSc1nc2sc(C)c(C)c2c(=O)n1C1CCCC1,–,90,–,–,–,-5.8
O=S(=O)(Nc1ccc2c(c1)nc1n2CCOC1)c1ccc(Cl)cc1,–,73,–,–,–,–
CCSC1(SCC)N=C(N)C2(C#N)C(c3ccc(F)cc3)C12C#N (stereo unspecified),61.5,57.8,–,–,–,–
COc1ccc(S(=O)(=O)N2CN(Cc3ccco3)c3nc4ccccc4nc32)cc1,69.8,53.9,–,–,–,–
Cc1ccc(NC(=O)c2ccc(F)c(S(=O)(=O)N3CCOCC3)c2)cc1F,–,–,–,–,–,–
COc1ccccc1-c1nnc2sc(-c3cc4ccccc4o3)nn12,–,–,–,–,–,·
CC(C)Cn1c(=O)c2ccccc2c2ccccc2c1=O,–,–,–,–,–,–
CCCOC(=O)c1ccc(OCC(O)Cn2c(C)nc3ccccc32)cc1 (stereo unspecified),–,–,·,–,–,·
Cc1ccc(N2C(N)=C(C#N)C3(C(=O)N(C)c4ccccc43)C3=C2CC(C)(C)CC3=O)cc1Cl (stereo unspecified),–,54,–,–,–,–
CCOC(=O)C(NCc1ccc2c(c1)OCO2)(NC(=O)c1ccccc1)C(F)(F)F (stereo unspecified),96,74,–,–,–,–
C=CCc1cccc2cc(C(=O)NCc3ccc(C(=O)OCC)o3)c(=O)oc12,–,–,–,–,–,–
C=CCSc1nc(N)c(C#N)c(-c2ccc(C)cc2)c1C#N,–,63,–,–,–,–
O=S(=O)(c1cccc2cccnc12)N1CCN(c2ccccc2)CC1,99,–,–,2.8,–,·
COc1nc2ccc(C)cc2cc1-c1noc(-c2ccccc2)n1,–,–,–,–,–,–
CCOc1ccc(NC(=O)c2cccc(OC(=S)N3CCC(C)CC3)c2)cc1,94,74,–,–,–,-4.3
O=C(NC1CCCCC1)C(c1ccc(Cl)cc1)N(C(=O)c1cnccn1)c1ccc2c(c1)OCO2 (stereo unspecified),–,–,–,–,–,–
O=C(CN1CCOCC1)N1CCN(C(=O)CN2CCOCC2)CC1,·,·,–,·,·,·
Cc1ccc(CS(=O)(=O)CCC(=O)NCc2cccs2)cc1,–,–,–,–,–,–
O=C(Nc1ccccc1C(F)(F)F)N1CCN(c2ccc3nnc(-c4ccc(F)cc4)n3n2)CC1,–,65,·,–,–,–
CCCC1(c2ccccc2)NC(=O)N(CC(=O)Nc2sc(-c3ccccc3)cc2C(=O)OCC)C1=O (stereo unspecified),–,60,–,–,–,–
SMILES,CYP2C19 inh,CYP2C9 inh,Rev-RRE block,CYP2C9 act,CYP2C19 act,Cav32 inh
C=CCN1N=C(c2ccc(Cl)s2)CSC1=O,72.5,–,–,–,–,–
O=S(=O)(Nc1nc2ccc(S(=O)(=O)N3CCCCC3)cc2s1)c1ccccc1,–,99,–,–,–,–
COc1ccc([N+](=O)[O-])cc1NC1C2CC3CC(C2)CC1C3 (stereo unspecified),–,–,–,–,–,–
COC(=O)c1cccc(OC(N)=O)c1,–,–,–,–,–,–
CC1(C)CC(=O)C(C=NCC2CCCO2)=C(O)C1 (stereo unspecified),–,–,–,–,–,–
O=C(c1cc2ccccn2n1)N1CCCC1,–,–,–,–,–,·
